The record followed here is ChEMBL document CHEMBL1681788, “Effect of structural modification in the amine portion of substituted aminobutyl-benzamides as ligands for binding σ1 and σ2 receptors” (Bioorg Med Chem, 2011).

Data set [1] deals with sigma1/sigma2 receptors (Cavia porcellus). The data set is described as follows: Selectivity ratio, ratio of Ki for guinea pig sigma1 receptor to Ki for guinea pig sigma2 receptor.
Data set [2] concerns the target Sigma non-opioid intracellular receptor 1 (Cavia porcellus, UniProt Q60492). The data set can be described thus: Displacement of [3H]-(+)-pentazocine from Sigma1-receptor in guinea pig brain membrane. The data set is classed as cell membranes. Summed up: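 Competition binding with [3H](+)-PTZ as radioligand on membranes from fresh-frozen male English Hartley guinea pig brain. Duplicates, repeated four times. Test compounds came from 10^-3 M stocks in acidified 1% EtOH/water.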
(In general: In a radioligand displacement assay an active substance lowers the binding of a labelled ligand.)

Data set [3] can be described thus: Displacement of [3H]ditolylguanidine from sigma2 receptor in guinea pig brain membrane. The data set is classed as cell membranes, Cavia porcellus. A digest of the protocol:
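[3H]DTG competition binding with 500 nM (+)-PTZ present to mask σ1 sites, on fresh-frozen male English Hartley guinea pig brain membranes. Duplicate wells, four repeats. Compound stocks were 10^-3 M in acidified 1% EtOH/water.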

Data set [4] is described as follows: Chemical stability of the compound assessed as compound remaining after 16 hrs by HPLC analysis. Format: physicochemical. Conditions: read-out: Activity. A digest of the protocol:
(§1)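 Compounds held at 10^-3 M in aqueous stock buffer of 1% EtOH with AcOH: 2.5% AcOH generally, 0.1% AcOH for the HCl and oxalate salts. Stored in stock buffer, then purity analysed by analytical HPLC at the stated time point (16 h, 44 h or 25 days).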

Data set [5] in a line: Chemical stability of the compound assessed as decomposition after 25 days by HPLC analysis. The data set is classed as physicochemical. Conditions: 600 h. Summed up:
as §1

Data set [6] in a line: Chemical stability of the compound assessed as compound remaining after 44 hrs by HPLC analysis. Conditions: read-out: Activity. Format: physicochemical. Summed up:
as §1

Sigma non-opioid intracellular receptor 1, sequence (Q60492 whole entry): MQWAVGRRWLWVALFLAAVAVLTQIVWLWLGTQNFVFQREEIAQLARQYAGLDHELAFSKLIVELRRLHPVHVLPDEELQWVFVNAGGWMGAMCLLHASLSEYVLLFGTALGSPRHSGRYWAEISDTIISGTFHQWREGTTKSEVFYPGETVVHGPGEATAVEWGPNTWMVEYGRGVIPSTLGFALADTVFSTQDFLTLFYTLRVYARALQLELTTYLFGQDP

As a reminder, the Ki is a dissociation constant, usually derived from enzyme kinetics or from competition with a known ligand. For the compound `COc1cc2c(cc1OC)CCN(CCCCNC(=O)c1cc(Br)cc(OC)c1OC)CC2`, the Ratio Ki in data set [1] was 8.5. The Ki in data set [2] was found to be 5.07 µM; in data set [3], 734 nM.

In the case of `COc1cc2c(cc1OC)CN(CCCCNC(=O)c1cc(Br)cc(OC)c1OC)CCC2`, the Ratio Ki in data set [1] came to 6.58. Moreover, the Ki in data set [2] is 2.07 µM; in data set [3], 315 nM.

Regarding `COc1cc2c(cc1OC)CN(CCCCNC(=O)c1cc(Br)cc(OC)c1OC)C2`, the Ratio Ki in data set [1] is 1760. For the same compound, the Ki stood at 1.44 µM in data set [2] and 0.82 nM in data set [3].

On to `COc1cc2c(cc1OC)N(CCCCNC(=O)c1cc(Br)cc(OC)c1OC)CCCC2`, for which the Ki was 2.56 µM in data set [2] and 8960 nM in data set [3].

Regarding `COc1ccc(CCN2CCN(CCCc3ccccc3)CC2)cc1OC` [[11C]SA4503], the affinity in data set [3], expressed as Ki, was 89.5 nM.

Regarding `COc1ccc(CCNCCCCNC(=O)c2cc(Br)cc(OC)c2OC)cc1OC`, in data set [1], the Ratio Ki came out at 0.2. The compound also displayed an inhibitory constant (Ki) in data set [3] of 4620 nM.

In the case of `COc1cc2c(cc1OC)N(CCCCNC(=O)c1cc(Br)cc(OC)c1OC)CC2`, the Ratio Ki in data set [1] turned out to be 0.47. The results for the Ki in data set [2] and in data set [3] were 4.52 µM and 9680 nM, respectively. The remaining at 16 h in data set [4] is 86%. Besides, the Stability result in data set [5] was “Unstable”.

In turn, `COc1cc2c(cc1OC)CN(CCCCNC(=O)c1cc(Br)cc(OC)c1OC)CC2` gave an inhibition constant Ki in data set [3] of 2.7 nM.

For the compound `COc1cc2c(cc1OC)N(CCCCNC(=O)c1cc(Br)cc(OC)c1OC)CCC2`, the Ratio Ki in data set [1] amounted to 0.77. The Ki in data set [2] was determined as 4.5 µM; in data set [3], 5820 nM. In addition, in data set [4], the remaining at 16 h was determined as 90%. The remaining at 44 h in data set [6] was determined as 38%.

For the compound `COc1ccc(CCN(C)CCCCNC(=O)c2cc(Br)cc(OC)c2OC)cc1OC`, the Ki in data set [3] worked out at 2130 nM.
